Reference: the EternaBench riboswitch data

Tested on: MS2 coat protein
Assay: apparent Kd, MS2 coat protein; higher = weaker binding; RNA-MaP array; FMN 200 µM where present
In short: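 SNAP-549-labelled MS2 coat protein, doubled from 0.7 or 1.5 nM to 3 µM, was titrated over designs transcribed by stalled E. coli RNA polymerase on Illumina sequencing-chip clusters. Titrations were run without and then with constant ligand in 100 mM Tris-HCl pH 7.5, 80 mM KCl, 4 mM MgCl2, BSA, DTT, yeast tRNA and Tween-20. The apparent Kd is the median of filtered per-cluster fits to green signal normalised to red-channel RNA signal and control-cluster median Fmax.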

[1] = designed as: OFF switch for flavin mononucleotide, no ligand
[2] = ligand present: flavin mononucleotide, designed as: OFF switch for flavin mononucleotide
[3] = designed as: ON switch for flavin mononucleotide, no ligand
[4] = ligand present: flavin mononucleotide, designed as: ON switch for flavin mononucleotide

| Sequence | apparent Kd [1] [nM] | apparent Kd [2] [nM] | apparent Kd [3] [nM] | apparent Kd [4] [nM] |
| --- | --- | --- | --- | --- |
| GUAAACCUAGGAUAUACAUGAGGAUCACCCAUGUAAAGUUUCGUAAAAAGAUAAUCGAGUAGAAGGAGGUAGAU | 21.4 | 23.4 | – | – |
| GCAAGAACGGGUCAGUCCCAGAUGAGAAGGGUAGGUGGCGAUGAGUACAUGAGGAUCACCCAUGUACAGGAUAUCAUCAUUGUA | 7.63 | 8.66 | – | – |
| CAGGCGGAGUCAGGAUAUGCACGGUGGACCCAUAACAUGAGGAUCACCCAUGUUACUACGCCUCAGCAGAAGGGACAACCUCCU | – | – | 28.7 | 6.21 |
| ACUUCACAUGAGGAUCACCCAUGUCAGGCCGGACUAGGAUAUUAUCAUGCAGCGUAACAGUGAGAAGGAGUUGGAU | – | – | 91.2 | 89.3 |
| GCAGCGUAUGUAGGAUAUCGGUCAGUUUCUGAUCGAGAAGGACAUGAGGAUCACCCAUGUAAAAUACCGACUUUGUCGGGCUGC | 6.43 | 8.11 | – | – |
| CUAGUUGUCGCAGGAUAUGCCCGCUGGUUGGAGGCAGAAGGGUGACACCAAAUAUUAUACAUGAGGAUCACCCAUGUCGCCAAC | – | – | 17.9 | 19.3 |
| GCAAACAUGAGGAUCACCCAUGUCGGCUAUAAGUCCGCUCACAGAAGGGAUACGCCGGCAGGUGAUCAGGAUAUGUGGGCGCGC | – | – | 239 | 16.5 |
| CAGGAUAGAGGAUAUACAUAGAUACAGGUUCAUGUAAUCCUACAUGAGGAUCACCCAUGUAGAAGGCUAUCCUG | 15 | 43.3 | – | – |
| GUAUCAUAUGAGAAGGCGAUCAUGAAACAUGAUCGAGGAUAUCAUGAAAACAUGAGGAUCACCCAUGUAUGGGUAUUAAGGUAC | – | – | 65.6 | 41.7 |
| UUUUAGGUAGGAUAUACAUUUUUUUUAUUAUCCUCAUUAUUACAUGAGGAUCACCCAUGUAGAAGGACCAUUUU | 215 | 341 | – | – |
| CCUAAGGAGACAGGAUAUAGCGUGGUGGCCGGGCUCCCACGGCGAGCGGCGCUAGAAGGGUCACUACAUGAGGAUCACCCAUGU | – | – | 11.2 | 11.6 |
| GCAGGAUAAGUGAGGAUAUACCUCUGGAUACAGAGGUAGAAGGCACAUGAGGAUCACCCAUGUCUAUAACCUGC | 15.5 | 22.4 | – | – |
| UUGGCAACGUAGAAGGGUGACAUGAGGAUCACCCAUGUGCCGAUAUUUCUCGAGAUAUGUCGGCCACAGGAUAUACGUGCCAUC | – | – | 32.3 | 57.9 |
| GGACGUCACAUCUACAUGAGGAUCACCCAUGUCUCUUGAUAUGAGGAUAUGUAUACGAAUCGUAUACAGAAGGCAUGGACGUCC | – | – | 26.9 | 28.8 |
| GCAACGCCUGACAUGAGGAUCACCCAUGUUAGAUUGUUAUGUCAGGAUAUUGUCGCUAAAGGUGAUGAGAAGGGAUAUGUUGCU | – | – | 1180 | 71 |
| CUUUAGUGAGGAUAUCUGGCUUCGAUCGUGAGAUCGAGGCUAGAGAAGGCACAUGAGGAUCACCCAUGUUCCUU | 15.4 | 34.7 | – | – |
| AGGAGGUCAGGAUAUGCAUGGCGGGACUUGCGUCGUGGCGUGCAGAAGGGACAUGAGGAUCACCCAUGUGGAGG | 125 | 181 | – | – |
| GCCUAGCUAGGAUAUACCCAGGGUUUGUUCUCUAACGACACACAUGAGGAUCACCCAUGUAGAAGGAGCCGGGA | 47.2 | 41.4 | – | – |
| AAAGAAAGGUCAGGAUAUCCGUUAGUCGCGCAAGGAGAAGGGACCUCAUGGGUGCUGACACAUGAGGAUCACCCAUGUAAAAUA | 65.5 | 23.1 | – | – |
| UAUAUAUAGUAAGGAUAUGUAAUUAUUUGAUAAACAGAAGGUACUGACAUGAGGAUCACCCAUGUUUUAGUGUGGGCAUGUAGA | 88.2 | 138 | – | – |
| GUCAGCUCGUGAGGAUAUACAACACUGCUUCGGCAGUGUAUUAAGACCACAUGAGGAUCACCCAUGUAGAAGGCACGAGCUGAU | 5.18 | 14.3 | – | – |
| GUCCUCCGUGCCCUUAACGCACAUGAGGAUCACCCAUGUAGGAGAAGGGCCCAACAAAUCAAAGGGCAGGAUAUCCAAAUCAUG | 75.1 | 18.9 | – | – |
| GUGCCUAACUAGAAGGCCGUAUGCAAAGCAUACGGAGGAUAUGGGUUCCGGAAACGGACAUGAGGAUCACCCAUGUGGCACAAA | – | – | 80.4 | 10.6 |
| AGAUCAACCACAGGAUAUGGCUAGCAUAGCUAGCCAGAAGGGUGGUCGUAUCCAUGUAAAUACAUGAGGAUCACCCAUGUAUCC | – | – | 220 | 119 |
| ACGUGUCGUGUAGGAUAUGACACAGGAAACUGGUCAGAAGGACAUGAGGAUCACCCAUGUAAAAUGUUCAAGAAUGACGUAUGC | 58.6 | 105 | – | – |
| CUGGGCGGAGGAUAUGCGGGUUGGGCUUUUGUUCGGCUGGGACAUGAGGAUCACCCAUGUAGAAGGUUGUUCGG | 168 | 124 | – | – |
| AAGAAGUGAGGAUAUAGUUGCACUAGCUAAUGCUAGUGCAACUAGAAGGCACAUGAGGAUCACCCAUGUAAAAG | 29.1 | 41.9 | – | – |
| AAAGUUCGAGGAUAUCUACUUAGCUACAUGAGGAUCACCCAUGUUAUCCUCCCGCUGGGAAGAGAAGGCGGUUAAA | 36.5 | 210 | – | – |

| Sequence | apparent Kd [1] [nM] | apparent Kd [2] [nM] | apparent Kd [3] [nM] | apparent Kd [4] [nM] |
| --- | --- | --- | --- | --- |
| AAUUAGGUCACAGGAUAUACAACUUCCAUUGCUGUAGAAGGGUGUCACAUACUUAGCUGACAUGAGGAUCACCCAUGUAUCCAC | – | – | 243 | 95.2 |
| AAAAAGUCAGGAUAUUCGGAUAGGAAAACGAAAACCUAUCCGAAGAAGGGACAUGAGGAUCACCCAUGUAAAAA | 27.4 | 46.5 | – | – |
| ACAAAGUGAGGAUAUGCUAUCGUACAUUAUUGUUAUCGUUUGCAGAAGGCACAUGAGGAUCACCCAUGUAAGAA | 29.4 | 30.5 | – | – |
| CCUCCCUGAGGAUAUCCACCCUCAUACAUGAGGAUCACCCAUGUUCAUCCCUGGGUACCCGGAGAAGGCAGAUUUC | 154 | 165 | – | – |
| GUCACGUAAGGAUAUCAUUAGUUGGACAUGAGGAUCACCCAUGUGAGACUAACUCCGGCGUGAGAAGGUGCGUUAA | 13.4 | 16.7 | – | – |
| UGCCAUUACAUGAGGAUCACCCAUGUUCGCUAUGCGGGCUCGCAGGAUAUCCUCGCAGAUAAAGAGGAGAAGGGUGAUCCCGAC | – | – | 48 | 28.9 |
| UGAGCAUCAGGAUAUAUGUGGCGACCGUGAGGUCGAAGGUUACAUGAGGAUCACCCAUGUAGAAGGGAUGUUCU | 62.6 | 203 | – | – |
| CCCUAGAUCCGAGGAUAUACAAUCCGGAAACGGUACAUGAGGAUCACCCAUGUAGAAGGCGGAUCUACAGGUACUAAAGUACCC | 7.3 | 9.22 | – | – |
| CUGGUGUGAGGAUAUCAAAGACCUCGGGAAAGAACCGAGAAUGAGAAGGCACAUGAGGAUCACCCAUGUAACAA | 18.2 | 30.7 | – | – |
| AGUUAAUAUCGAGGAUAUGUCUAGACACAUGAGGAUCACCCAUGUAUGUGUAUAGAAGGCGAAAAUAACAGCAUGUUACAUGCA | – | – | 37.4 | 19.9 |
| AACUAUGUAUUUAUAGUGUCUGACAGAAGGCAAUAGGUUGUGACCGACAUGAGGAUCACCCAUGUUGAGGAUAUGUCUAGCUAC | 40.4 | 264 | – | – |
| GCUGCGCGAGGAUAUGCGGUUUGUGCUUUGGCCCAUGGCGUACAUGAGGAUCACCCAUGUAGAAGGCGUGUGGG | 13.5 | 13.8 | – | – |
| UUUAAACAUGAGGAUCACCCAUGUCGUUCAAAUCAAGGAUAUCAAGCGUGUGAGCACACUUGAGAAGGUGAAGCUC | – | – | 31 | 60.8 |
| UUAUACGUUGAGGAUAUGCGAUUUAGUAUAGUUGUAGAAGGCGAUACAUGAGGAUCACCCAUGUUUAUGGGCAU | 328 | 257 | – | – |
| UCAUUUCUGUUAGGAUAUUAAAACAUGACGAUACAUGAGGAUCACCCAUGUUAAGAAGGAACAAAUACAUAUAAUGCAAUGUUC | 12.5 | 10.7 | – | – |
| UAGGACUACGUAGGAUAUUAAAUCAUGUACUACAUGAGGAUCACCCAUGUUAAUUUAACAUCAGCUGAGAAGGACGUGGUAAAU | – | – | 120 | 58.5 |
| GAAUAAUUGAUCCUUUUUUAUUACAUGAGGAUCACCCAUGUGCAGGAUAUCGAGAGUUUUAGAUUCGAGAAGGGCAAGAACUGU | 905 | 629 | – | – |
| UCGUGCCGGGUCACGAUUGACCCACAUGAGGAUCACCCAUGUAGAAGGACCAGCGUCGGCCCUUGGUAGGAUAUACAUGAGCUC | 94.8 | 114 | – | – |
| UAUAUAUAGUAAGGAUAUGUAAUUACUUUAUAAACAGAAGGUACUGACAUGAGGAUCACCCAUGUUUUAGUGUGGGCAUGUAGA | 87 | 113 | – | – |
| UGUCUGAGCAGAGGAUAUUACAUGAGGAUCACCCAUGUAUGAACCAAUAGCUGGAAACAGCAAUGUAAGAAGGCUGCUCCGACA | 12.6 | 199 | – | – |
| GAUUCGGGAGGAUAUACAUGAGGAUCACCCAUGUGUUUUUUGUGUGUUUUGUUAUCGUGUAGAAGGUUUGGGUC | 117 | 172 | – | – |
| CCUGUGUGAGGAUAUGGUGUUAAAAAAAAGGAAUAGCUCCUCCAGAAGGCACAUGAGGAUCACCCAUGUCGUGG | 23.4 | 57.1 | – | – |
| GCACUGGAUGUAGGAUAUCAGGACGAUAAGUCCUGAGAAGGACAUGAGGAUCACCCAUGUAAAACCUCCCAGUGCUAUAAUAUA | 17.1 | 19.7 | – | – |
| AGCUGGUGACAGCAUCCAUCUUAACAUGAGGAUCACCCAUGUAGAAGGCUGUACGGUUACCGUACAGAGGAUAUACAUAGAUGG | 7.95 | – | – | – |
| AUUUAUGGCCAGAAGGACAUGAGGAUCACCCAUGUAGGAUAUGGACGAUUUUACUCGGCGGUUUGUUAAGGAAGCACCGGCGGU | – | – | 7.76 | 6.08 |
| CAUAUCGUAAGAGGAUAUAUGAGUCCUACAUGAGGAUCACCCAUGUAGGUGAUCUAACGAGAUUAGUAGAAGGCUUACGAUAUG | – | – | 16.2 | 7.62 |
| CUCCUCCUGGUCAGGAUAUGAGCUUUAUCGGAUAUUCAGAAGGGACAUGAGGAUCACCCAUGUAACGUCGCUGG | 14.8 | 17.2 | – | – |
